Source: ChEMBL document CHEMBL1125079, “A unified approach to systematic isosteric substitution for acidic groups and application to NMDA antagonists related to 2-amino-7-phosphonoheptanoate” (J Med Chem, 1990)

Assays:
[1] = Dissociation constant (pKa); format: physicochemical
Summary of the method: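 Measured in water at 23 °C from UV absorbance versus pH, using a pH meter calibrated with pH 5, 7 and 9 buffers. pH was stepped with 6 N HCl or NaOH to give 7–15 readings spanning the expected pKa, at 2–4 wavelengths with flow stopped. Spectra at pH 3 and 10 checked for decomposition. Simplex curve fit gave the pKa, reported as mean ± SD across wavelengths.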

[2] = species: Rattus norvegicus; test: Tested for inhibition of NMDA-induced cyclic GMP increase in rat cerebellar slices; format: functional
[3] = potentiometric pKa(in 25 mL of 1 M NaCl) of the compound.; format: physicochemical
[4] = Potentiometric pKa(in 25 mL of water) of the compound.; format: physicochemical
[5] = molecular target: Glutamate receptor ionotropic, kainate (Rattus norvegicus) (UniProt P22756+Q01812+P42260+P42264+Q63273); test: Inhibition at Ionotropic glutamate receptor kainate was determined at a concentration of 200 uM in rat cerebellar slices

Row | pKa [1] | IC50 [2] | Structure (SMILES) | also measured
1 | 6.23 | – | O=S(=O)(Cc1ccccc1)c1nc[nH]n1 | –
2 | 9.5 | – | c1ccc(CSc2nc[nH]n2)cc1 | –
3 | 7.85 | – | Oc1n[nH]c(SCc2ccccc2)n1 | –
4 | 9.8 | – | [O-][S+](Cc1ccccc1)c1ncc[nH]1 (stereo not drawn) | –
5 | 5.15 | – | O=S(=O)(Cc1ccccc1)c1c[nH]nn1 | –
6 | 7.38 | – | [O-][S+](Cc1ccccc1)c1nc[nH]n1 (stereo not drawn) | –
7 | 11.6 | – | c1ccc(CSc2ncc[nH]2)cc1 | –
8 | 4.79 | – | O=S(=O)(Cc1ccccc1)c1nc(O)n[nH]1 | –
9 | 6.09 | – | [O-][S+](Cc1ccccc1)c1c[nH]nn1 (stereo not drawn) | –
10 | 5.2 | – | [O-][S+](Cc1ccccc1)c1nc(O)n[nH]1 (stereo not drawn) | –
11 | 8.2 | – | c1ccc(CSc2c[nH]nn2)cc1 | –

Second part, the compound before the results:

Row | Structure (SMILES) | pKa [1] | IC50 [2] | also measured
12 | O=S(=O)(Cc1ccccc1)c1ncc[nH]1 | 8.67 | – | –
13 | NC(CCCCCP(=O)(O)O)C(=O)O (stereo not drawn) [AP-7] | 2.64 | 35 µM | pKa [3]: 9.84; pKa [4]: 7.72
14 | NC(CCCSc1cc(Cl)ccc1O)C(=O)O (stereo not drawn) | – | 260 µM | –
15 | NC(CCCCCSc1ccccc1O)C(=O)O (stereo not drawn) | 9.35 | 310 µM | –
16 | N[C@H](CCCCSc1cc(Cl)ccc1O)C(=O)O | – | > 10000 µM | –
17 | NC(CCCSc1ccccc1O)C(=O)O (stereo not drawn) | – | > 10000 µM | –
18 | NC(CCCCC[S+]([O-])c1ccccc1O)C(=O)O (stereo not drawn) | – | > 10000 µM | –
19 | Nc1ccccc1SCCCCCC(N)C(=O)O (stereo not drawn) | – | 140 µM | inhibition [5]: 20%
20 | NC(CCCCCSc1cc(Cl)ccc1O)C(=O)O (stereo not drawn) | 8.55 | 220 µM | –
21 | NC(CCCCCS(=O)(=O)c1ccccc1O)C(=O)O (stereo not drawn) | 7.38 | > 10000 µM | –
